Assay outcomes as filed in PubChem BioAssay.
Rows were chosen to be rich in hits. Some 3.5% of all compounds tested hit in one or more screens of this group.
FGF22 binding: binders of recombinant human FGF22 by thermal shift | SYPRO orange fluorescence; percent of sucrose octasulfate shift, DMSO zero | Q9HCT0 | AID 651658 | activity (Tm shift, normalised), % at 9.99 µM | 340,000 tested, 1.5% active;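 active = mean Tm shift, scaled 0 neutral to 100 positive control, at about 1.3% or above, every replicate too, limit read from the data; inconclusive = no clear call, values can overlap the other calls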
Target sequence (Q9HCT0 whole entry, looked up): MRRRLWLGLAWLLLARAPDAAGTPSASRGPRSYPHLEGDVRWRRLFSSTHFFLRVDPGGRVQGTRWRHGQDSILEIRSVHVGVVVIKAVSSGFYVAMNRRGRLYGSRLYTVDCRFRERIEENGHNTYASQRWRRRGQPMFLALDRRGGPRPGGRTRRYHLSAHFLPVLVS
ERAP1 HTS inh: inhibitors of human ERAP1 aminopeptidase; Q9NZ08; recombinant ERAP1, Leu-AMC fluorescence, 60 min; inhibition, % at 10.7 µM; 340,000 tested, 0.15% active; AID 652197;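 active = mean replicate inhibition of at least 30%, or all replicates individually reaching that 30% level; inactive = mean below 30% and not every replicate reaching it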;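 also: 0% = neutral control wells and 100% = L-leucinethiol positive control wells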
Ecoli rRNA inh: inhibits bacterial ribosomal RNA function over humanized ribosomes. E. coli WT GFP vs humanized-ribosome RFP mutants, fluorescence, 24 h; active compounds read low; DMSO median 0, no signal -100. GFP signal change (wild-type ribosome), % (concentration not given with the values). 350,000 tested, 1.6% active. AID 720706;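 active = significant combined selectivity score with lowered wild-type GFP, culture density cut under 30%, mutant RFP and density less affected; inactive = any of these conditions unmet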
Cneo AK release: causes C. neoformans cell lysis; adenylate kinase release luminescence, 4 h; normalised: neutral wells 0, clomiphene wells 100; lysis activity, % at 15 µM; 360,000 tested, 0.2% active;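 active = mean lysis activity across replicates of at least 80%, whatever share of replicates individually reach that level; inactive = mean lysis activity below 80%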
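read-out = cell lysis signal | test system = log-phase Cryptococcus neoformans yeast cells | input = cells at 5 × 10^6 per mL | medium = fresh YPD growth medium | signal = luminescent adenylate kinase detection reagent | timing = 4 h at 37 °C static, read 1 h later | dosing = single dose | controls = Clomiphene as positive lysis control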
PGC1a acetyl inh: lowers PGC1a acetylation signal in U2OS cells; AlphaScreen anti-acetyl-lysine; with virally co-expressed GCN5 acetyltransferase; inhibition, % at 15.6 µM; 350,000 tested, 0.17% active; AID 651687;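 active = every replicate shows inhibition of at least 40%; inconclusive = mean inhibition at least 40% but some replicate below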;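 also: 0% = neutral control wells and 100% = positive control wells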
HIV Env fusion: inhibitors of HIV Env-mediated cell fusion | HeLa-JRFL Env/CEM21 cell fusion, luciferase | AID 651610 | inhibition, % at 12.3 µM | 360,000 tested, 1.1% active;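 active = mean replicate inhibition score of at least 50 and every replicate individually at or above 50; inconclusive = only one of the two criteria met; inactive = mean below 50 and not all replicates reaching 50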;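 also: 0% = plate neutral controls and 100% = maraviroc near 300 nM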
AID977621: growth inhibition of wild-type GFP E. coli, dose response, H69 mutant RFP, cherry-pick | AID 977621 | 1,900 tested, under 10 active | activity change, negative = inhibition at 50 µM | shares compounds with Ecoli rRNA inh | E. coli wild-type GFP strain growth, fluorescence, 24 h;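 active = Wild-type ribosome reporter drop at least double the humanized mutant ribosome reporter drop, growth loss under a set limit; inconclusive = no clear call, values can overlap the other calls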;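 also: wild-type GFP and H69 mutant RFP strains grown together 50/50 in each well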
AID977628: growth of wild-type and h24-humanized E. coli strains – h24 mutant RFP vs wild-type GFP, cherry-pick, dose response; AID 977628; activity change, negative = inhibition at 50 µM; E. coli WT GFP strain growth, fluorescence, 24 h; 1,900 tested, under 10 active; shares compounds with Ecoli rRNA inh;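 active = compound lowering the normal-ribosome reporter at least twice as much as the humanized-ribosome reporter, growth loss under a set limit; inconclusive = no clear call, values can overlap the other calls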;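 also: wild-type GFP and h24 humanized RFP strains co-cultured 1 to 1 per well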
Active calls of the source: *; i = inactive; ? = inconclusive; . = no result shown; [ ] = another dose, or the depositor's remark.

SMILES | FGF22 binding | ERAP1 HTS inh | Ecoli rRNA inh | Cneo AK release | PGC1a acetyl inh | HIV Env fusion | AID977621 | others
Cc1cc(NC(=O)CS(=O)(=O)c2cn(Cc3cccc(Br)c3)c3ccccc23)no1 | 0.0 | . | -21.4* | 4.5 | . | 44.4 | -15.2
CCOc1ccc(CN(C)C(=O)c2ccc(NS(=O)(=O)c3ccc4[nH]c(=O)[nH]c4c3)cc2)cc1 | -0.5 | -2.5 | -17.0* | -3.0 | 3.5 | . | -24.7 | AID977628=?
Cc1ccc(C(=O)c2ccccc2C(=O)OCC(=O)NC(C)(C)C)cc1 | 0.0 | -5.8 | -19.6* | -2.1 | 0.4 | 4.0 | -21.5
COC(=O)c1cc2c(c3c4cc(F)ccc4n(S(=O)(=O)c4ccccc4)c13)C(=O)N(Cc1ccco1)C2 | -0.1 | -5.1 | -17.9* | . | . | 6.6 | -2.13 | AID977628=?
CC1Cc2ccccc2N1C(=O)COc1ccc2c(c1)OCO2 (stereo unspecified) | 0.0 | 30.6* | -22.4* | -1.4 | -5.9 | -6.8 | . | AID977628=-14
O=C(NC1CCCCC1)C(c1cccc2ccccc12)n1c(=O)c(-c2ccco2)nc2ccccc21 (stereo unspecified) | -0.2 | . | -23.2* | . | . | 27.7 | -17.3 | AID977628=-9.74
COc1ccccc1CNC(=O)CSc1ccc(C)cc1 | 0.1 | -1.1 | -16.2* | . | . | -2.9 | -6.36
Cc1ccc2c(c1)[C@H]1[C@H](CO2)[C@H](c2ccccc2)[C@]2(C)C(=O)N(Cc3ccco3)CC(=O)N12 | -0.1 | 0.6 | -1.6 | 5.0 | . | 16.7 | .
O=C(CCC(=O)N1CCN(c2ccc(F)cc2)CC1)c1ccc(F)cc1 | -0.4 | 5.4 | -20.5* | . | . | 14.5 | -1.84 | AID977628=-11.7
COc1ccc(-c2cc(C(=O)O)nc3ccc4ccccc4c23)cc1OC | -0.2 | 0.8 | -28.9* | . | -2.9 | -30.3 | -16.5
CC(C)CN=c1cc(-c2ccccc2)oc2ccc(Cl)cc12 | . | . | . | . | -30.1 | . | .
C[C@@H]1CN([C@@H](C)CO)C(=O)c2cccc(NC(=O)Nc3ccccc3)c2O[C@H]1CN(C)Cc1ccc(Cl)c(Cl)c1 | -0.1 | 2.8 | -2.2 | 0.0 | 10.0 | 26.4[16.7 µM] | .
Nc1ccccc1Sc1c[nH]c2ccccc12 | 0.0 | -3.5 | -25.6* | 10.5 | -29.9 | 0.9 | -0.733 | AID977628=-11.4
CNC(=O)c1ccsc1NC(=O)c1ccc2c(c1)CCCC2 | -0.2 | -3.1 | -25.8* | -6.0 | -5.7 | -127.7 | ?
CCOCCCNC(=O)C(NC(=O)c1ccc2c(c1)OCO2)c1ccccc1 (stereo unspecified) | -0.2 | 0.8 | -0.6 | -1.4 | 0.3 | 9.6 | .
COc1ccc(-c2ccc3[nH]c4c(c3c2)CCN2C[C@@H]([C@H](C)OC(=O)Nc3cc(Cl)cc(Cl)c3)[C@@H](N(C)C(=O)Nc3cc(Cl)cc(Cl)c3)C[C@@H]42)cc1 | 0.2 | 7.1 | -1.1 | 4.3 | -1.9 | . | .
O=C(CCCN1C(=O)/C(=C/c2ccccc2Cl)SC1=S)Nc1cccnc1 | -0.1 | -3.7 | -9.6 | 0.5 | . | 24.4 | .
COC(=O)c1cc(S(=O)(=O)NCc2ccc3c(c2)OCO3)cn1C | 0.0 | -0.7 | -13.0* | 2.3 | -6.0 | -7.2 | -4.93 | AID977628=-6.89
CCC1CCCCN1C(=O)CSc1nnc(-c2cccc(Cl)c2)o1 (stereo unspecified) | -0.2 | -1.9 | -25.5* | -2.9 | . | -45.9 | -11.7 | AID977628=-14.5
O=C1CCC(C(=O)N2CCOCC2)CN1Cc1cccc(C(F)(F)F)c1 (stereo unspecified) | 0.0 | -3.4 | 19.3 | -1.3 | 6.1 | -10.7 | .
CC(=O)N(C)C[C@H]1Oc2ncc(C#CC(C)(C)O)cc2C(=O)N([C@H](C)CO)C[C@@H]1C | 1.1 | 1.7 | 5.7 | -7.3 | 4.5 | 15.1[16.7 µM] | .
CC(=O)SCC(C)C(=O)NCc1ccccc1 (stereo unspecified) | . | . | . | 1.0 | -2.4 | -42.5 | .
CCc1nc2ccc(C(=O)Nc3cc(-c4ccccc4)ccc3OC)cn2c1N(C)CCCc1ccccc1 | 0.1 | -4.4 | 1.1 | -0.3 | -11.4 | 18.6 | .
COc1ccc(S(=O)(=O)N(C)CC(=O)Nc2cccc(C(C)=O)c2)cc1C | . | . | . | 0.9 | -2.3 | -96.3 | .
CN(Cc1nnc(-c2ccc(F)cc2)o1)c1ccccc1 | -0.3 | -3.9 | -25.9* | -2.3 | -3.9 | -6.9 | -7.62 | AID977628=-6.98
O=C(COC(=O)/C=C/c1ccc([N+](=O)[O-])cc1)NCc1ccco1 | 0.0 | -1.4 | -1.1 | -1.0 | -0.4 | 4.9 | .
